Reference: article PMC4336584 (Chemistry & biology, 2015)
Values after ≈ are worked out from the molar mass of the structure shown. Where two headings read alike, the source gives them in different places.

Experiments:
HIV-1 (NL4.3 virus) [1] = details: 21 days bi-daily dosing at 100 mg/kg; ref Stoddart et al. [29]; cited from earlier work
[2] = test system: HCV Gt1b replicon in Huh 5-2 cells; experiment: HCV antiviral assay Huh 5-2; format: cell-based; details: Hepatitis C virus, Huh-5-2, 96 h, read-out: HCV Huh5.2 Gt1b replicon EC50
Method in brief: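 Huh 5-2 cells seeded at 6.5 × 10³/well in DMEM with 250 μg/ml G418 and held 24 hr at 37°C, 5% CO2. Medium then replaced by 3-fold serial dilutions of test compound in complete DMEM without G418. After 4 days at 37°C, luciferase activity read and expressed as percent of untreated controls.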

[3] = target: HCV NS5A-cyclophilin A complex (Homo sapiens, UniProt P62937); experiment: biochemical
Sequence of HCV NS5A-cyclophilin A complex (P62937 whole entry, one chain of several): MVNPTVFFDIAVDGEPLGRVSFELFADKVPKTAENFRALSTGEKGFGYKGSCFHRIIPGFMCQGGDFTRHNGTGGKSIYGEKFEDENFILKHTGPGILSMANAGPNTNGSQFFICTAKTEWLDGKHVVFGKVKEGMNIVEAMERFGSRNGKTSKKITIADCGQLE

HIV-1 viral load = details: 14 days dosing, HIV/HCV co-infected patients; cited from earlier work
[4] = test system: HCV Huh7 Gt2a replicon (JFH-1); experiment: HCV replicon antiviral assay, genotype 2a; format: cell-based; details: Hepatitis C virus, Huh-7, 72 h, read-out: HCV Huh7 Gt2a replicon EC50
Method in brief: (§1)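 Subgenomic replicon cells were maintained at 37°C, 5% CO2 in DMEM with 10% FBS and 250 μg/ml G418. They were seeded at 5 × 10³ cells/well without G418. Next day, serial dilutions of compound in DMEM plus 5% FBS were added for 72 hr at 37°C. HCV RNA was measured by one-step TaqMan real-time RT-PCR, with ribosomal RNA as the cell-number/cytotoxicity control. EC50 was derived from both measurements.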

Cytostatic assay = format: cell-based; details: human, Huh 5-2 cells
[5] = test system: HepG2 cells stably replicating HBV; experiment: HBV antiviral assay in cells stably replicating HBV; format: cell-based; details: Hepatitis B virus, 72 h
Method in brief: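 HepG2 cells stably replicating HBV were treated with test compound at 0.1, 1 or 10 μM, with DMSO as control, for 3 days. Supernatant was then removed and cells were retreated. After a further 72 hr, HBsAg and HBeAg were measured by ELISA and HBV DNA was quantified, all in cell extracts and in triplicate.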

[6] = test system: Huh7 cells transfected with HBV DNA; experiment: HBV antiviral assay in cells transfected with HBV DNA; format: cell-based; details: test/control value, day 3, 2 µM
Method in brief: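 Huh7 cells were transfected with HBV DNA (8 μg) in the presence of 2 μM test compound or DMSO. On day 3, de novo HBsAg in cell extracts or supernatants was quantified by ELISA in triplicate. A test/control value was calculated from these readings.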

[7] = Plasma protein binding analysis; format: in vitro ADME; details: human
[8] = test system: HCV Huh7 Gt1a replicon (H77); experiment: HCV replicon antiviral assay, genotype 1a; format: cell-based; details: Hepatitis C virus, Huh-7, 72 h, read-out: HCV Huh7 Gt1a replicon EC50
Method in brief: as §1

HCV Huh7 Gt1b replicon = experiment: HCV replicon antiviral assay, genotype 1b; format: cell-based; details: Hepatitis C virus, Huh-7, 72 h, read-out: HCV Huh7 Gt1b replicon EC50
Method in brief: as §1

HIV-1 in CD4+ HeLa cells = experiment: CD4+ HeLa HIV-1 inhibitory FACS assay; format: cell-based; details: Human immunodeficiency virus 1, HeLa, 48 h, read-out: HIV-1 HeLa cells IC50
[9] = Solubility analysis in PBS pH 7.4; format: physicochemical; details: pH 7.4, aqueous buffer, kinetic from dmso stock
HIV-1 (NL4.3 virus) [10] = experiment: SCID-hu Thy/Liv mouse model of HIV-1 infection; format: in vivo, SCID-hu Thy/Liv mice; details: oral bi-daily 14 days, 50 or 100 mg/kg/day
Method in brief: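 Human fetal thymus and liver were coimplanted under the kidney capsule of male C.B-17 SCID mice aged 6–8 weeks. Implants were inoculated with NL4-3 by direct injection 18 weeks later; controls received medium. Groups of six received 50 or 100 mg/kg/day by twice-daily oral gavage from day −1 until implant collection 2 weeks post-inoculation. Implant cells were assayed for p24 (ELISA), viral RNA (bDNA) and CD3/CD4/CD8 thymocytes (flow cytometry). Results are means with SD.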

With `Nc1nc(=O)n([C@@H]2CS[C@H](CO)O2)cc1F` [emtricitabine] as the compound, how does the “viral RNA reductions” value (HIV-1 (NL4.3 virus) [1]) read?
Its value is 1–4 log10.

Which “viral RNA reductions” value (HIV-1 (NL4.3 virus) [1]) does the source give for `COC(=O)N[C@H](C(=O)N[C@@H](Cc1ccccc1)[C@@H](O)CN(Cc1ccc(-c2ccccn2)cc1)NC(=O)[C@@H](NC(=O)OC)C(C)(C)C)C(C)(C)C` [atazanavir] here?
Its value is 1–4 log10.

Which EC50 [2] does the source give for `C/C=C/C[C@@H](C)[C@@H](O)[C@H]1C(=O)N[C@@H](CC)C(=O)N(C)[C@H](C)C(=O)N(CC)[C@@H](C(C)C)C(=O)N[C@@H](C(C)C)C(=O)N(C)[C@@H](CC(C)C)C(=O)N[C@@H](C)C(=O)N[C@H](C)C(=O)N(C)[C@@H](CC(C)C)C(=O)N(C)[C@@H](CC(C)C)C(=O)N(C)[C@@H](C(C)C)C(=O)N1C` [Alisporivir] here?
The EC50 was 96 ± 23 nM.

What about the IC50 [3] of the same compound?
The IC50 was 240 ± 20 nM.

And the “mean drop in viral load” value (HIV-1 viral load)?
The value was ~ 1 log.

What about the EC50 [4] of the same compound?
The EC50 was 102 ± 8 nM.

And the CC50 at 3 days (Cytostatic assay)?
The CC50 at 3 days was 11200 nM.

What about the IC50 ([5]; read-out: HBV Huh7 stable HBV DNA IC50) of the same compound?
The IC50 was greater than 10000 nM.

What about the IC50 ([5]; read-out: HBV Huh7 stable HBeAg IC50) of the same compound?
Its IC50 is greater than 10000 nM.

What about the IC50 ([5]; read-out: HBV Huh7 stable HBsAg IC50) of the same compound?
Its IC50 is greater than 10000 nM.

And the “HBV HepG2 transfected HBsAg T/C d3 at 2uM” value [6]?
Its value is 18%.

And the fraction unbound at 5 h, 1 µM [7]?
Its fraction unbound at 5 h, 1 µM is less than 0.04.

What about the EC50 [8] of the same compound?
Its EC50 is 98 ± 11 nM.

What about the EC50 (HCV Huh7 Gt1b replicon) of the same compound?
The EC50 was 76 ± 5 nM.

And the IC50 (HIV-1 in CD4+ HeLa cells)?
The IC50 was 1500 ± 240 nM.

What about the solubility at 4 h [9] of the same compound?
The solubility at 4 h was 15 µM (≈ 18.2 µg/mL).

What about the “overt signs of toxicity” value (HIV-1 (NL4.3 virus) [10]) of the same compound?
Its value is “No overt signs of toxicity”.

For `Cc1ccnc2c1NC(=O)c1cccnc1N2C1CC1` [nevirapine], which “viral RNA reductions” value (HIV-1 (NL4.3 virus) [1]) is on record?
The value was 1–4 log10.

For `O=C1Nc2ccc(Cl)cc2[C@@](C#CC2CC2)(C(F)(F)F)O1` [efavirenz], which “viral RNA reductions” value (HIV-1 (NL4.3 virus) [1]) is on record?
The value was 1–4 log10.
